To fix the notation:
B1: tRNA (parent)
chain: GUUCCGUUGGCGUAAUGGUAACGCGUCUCCCUCCUAAGGAGAAGACUGCGGGUUCGAGUCCCGUACGGAACG

This sample holds only a part of the variants without activity.

This data set covers variants of B1. Briefly: yeast fitness relative to wild type (ratio to wild type); higher = fitter; tRNA-Arg(CCU), competitive growth, 37 C, YPD. A digest of the protocol: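 The tRNA-Arg(CCU) gene variants were made by chemical synthesis with a 3% per-site mutation rate at 69 sites and inserted at the native genomic locus of Saccharomyces cerevisiae. After pooling, the strains were competed in YPD at 37°C for 24 hours in six parallel replicates. Gene amplicons from the start population and each end population were read by 100-nucleotide paired-end sequencing, and Darwinian fitness relative to wild type was taken from genotype frequency changes. Genotypes needed ≥ 100 starting reads, and estimates < 0.5 were set to 0.5.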
For A21U U26A C30G A36C A57G, the yeast fitness is at most 0.5.

Consider A21U G25C, for which the yeast fitness was found to be 1.08.

As to A21U G48C G63A, the yeast fitness was at most 0.5.

For A21U U32G C55A U59C, the yeast fitness was at most 0.5.

For the variant A21U U26A U54A G63C A65C, the yeast fitness came out at 0.554.

Regarding A21U U32G, the yeast fitness was 0.808.

For the variant A21U U32A, the yeast fitness was 0.643.

A21U C24A C27A U32C U64A: the yeast fitness was at most 0.5.

For A21U C33U G38A A45U U53A C62U G63C, the yeast fitness is at most 0.5.

As for A21U C30U U32A G63C, the yeast fitness was at most 0.5.

Turning to A21U C24A A45U C62U, the yeast fitness was at most 0.5.

C22A A40C G50C: the yeast fitness came to 0.908.

Turning to A21G G63C, the yeast fitness is 0.73.

For the variant A21G G63A, the yeast fitness is 0.863.

Take A21U A42G C60A: the yeast fitness was at most 0.5.

Turning to A21U G25A C29A A36G C46A C55A, the yeast fitness was at most 0.5.

For the variant A21U A42C, the yeast fitness was 0.741.

As for A21G G48C C61G C62A C66U, the yeast fitness is at most 0.5.

Regarding C22A A37U C66U, the yeast fitness is at most 0.5.

For the variant A21U G38C A65C, the yeast fitness was at most 0.5.

Take A21U A36U A45U A65U A70U: the yeast fitness was 0.624.

A21G U59A: the yeast fitness stood at 0.835.

For A21U C62U, the yeast fitness was 0.716.

With A21U C62A, the yeast fitness came to 0.613.

As to A21U U54A A70G, the yeast fitness was 0.565.

On to A21U C22U G25A A57C G68U A69C, for which the yeast fitness was 0.599.

With A21G U32G G41C, the yeast fitness was at most 0.5.

A21U G41A A42C U54G: the yeast fitness is at most 0.5.

Turning to A21U U54C C55G C60A C61G C66G, the yeast fitness was at most 0.5.

With A21G G58C A65U, the yeast fitness turned out to be 1.18.

Consider A21U C22G C60G G68A, for which the yeast fitness is at most 0.5.

As for A21U C49A, the yeast fitness is at most 0.5.

Take A21U C55U G68C: the yeast fitness is at most 0.5.

As to A21U U64G A69G, the yeast fitness was at most 0.5.

A21U C29G A57U A65C: the yeast fitness was at most 0.5.

For the variant C22A C24G A36G G39C C66U, the yeast fitness is at most 0.5.

In the case of A21U C24U G56A, the yeast fitness was 0.635.

Consider A21U C29U A37U C66U, for which the yeast fitness is at most 0.5.

With A21G G44A A45U, the yeast fitness worked out at 0.914.

Turning to A21G G68A, the yeast fitness worked out at 1.01.

Consider A21U G56C U64C, for which the yeast fitness is at most 0.5.

With C22A A65C, the yeast fitness stood at 0.836.

Take A21G U35C: the yeast fitness is 0.728.

Turning to A21G U35A, the yeast fitness amounted to 0.674.

A21U U28A A42C C49G C62U: the yeast fitness is at most 0.5.

As to C22A A42U C62U, the yeast fitness is 0.549.

In the case of A21U G56C, the yeast fitness came out at 0.579.

Consider A21U C33G, for which the yeast fitness is 0.731.

Regarding A21U C33U, the yeast fitness worked out at 0.732.

With A21U A36G U47C U59A, the yeast fitness is 0.729.

Take A21U: the yeast fitness was 0.861.

As to C22A A57U G67A, the yeast fitness is 0.545.

As to A21U C22A G50C G67A, the yeast fitness was at most 0.5.

In the case of A21U A36C G38C, the yeast fitness is at most 0.5.

For the variant A21U C30A A69U, the yeast fitness was found to be 0.815.

On to A21U A36G A40C A69U, for which the yeast fitness is at most 0.5.

In the case of A21U C27U U53C, the yeast fitness was at most 0.5.

Consider A21U C33A C34G G51C, for which the yeast fitness was at most 0.5.

Take A21U C24U C27A A37C A40U G67C: the yeast fitness turned out to be 0.54.

Take C22A C24G A43G: the yeast fitness was at most 0.5.

Consider A21U A65G, for which the yeast fitness is 0.942.

A21U C27G C61U: the yeast fitness is at most 0.5.

With A21U C66G, the yeast fitness worked out at 0.513.

Consider A21U C55G G56C, for which the yeast fitness is at most 0.5.

A21U G44C: the yeast fitness came out at 0.769.

For the variant A21G U53A A57U, the yeast fitness is 0.516.

As for A21U G51A C66A, the yeast fitness is at most 0.5.

A21U G56A G67U A69C: the yeast fitness is at most 0.5.

Turning to A21G U35A C55U A65G, the yeast fitness was at most 0.5.

On to A21U C22G G51C, for which the yeast fitness is at most 0.5.

With A21U G51A, the yeast fitness stood at 0.751.

As for A21U G51C, the yeast fitness was at most 0.5.

For A21U U28G, the yeast fitness came out at 0.659.

Consider A21G G41A A42C A57C A69G, for which the yeast fitness stood at 0.686.

For A21U C29G C31G A43U G58A U59C, the yeast fitness is at most 0.5.

A21U C30G G41A A43C C55A: the yeast fitness is at most 0.5.

Turning to A21U U59A A70U, the yeast fitness worked out at 0.532.

As to A21G G41C, the yeast fitness was determined as 0.997.

Regarding A21U C24A C30A C31G A43U U54G C62G, the yeast fitness is at most 0.5.

On to A21U G52A, for which the yeast fitness is 0.566.

A21U C31A G39C C61A: the yeast fitness worked out at 0.579.

Regarding A21U C31U G52A, the yeast fitness was 0.602.

Regarding A21U C33A G39C G41C G44C A69C, the yeast fitness is at most 0.5.

Take A21U C30G A70U: the yeast fitness stood at 0.677.

As to C22A A40U A43C G48A A69U, the yeast fitness was at most 0.5.

Turning to A21U C24A A69C, the yeast fitness was at most 0.5.

Regarding A21U C24A A69G, the yeast fitness is at most 0.5.

As to A21G G41C A45U, the yeast fitness came to 0.546.

For the variant A21U C29G C31G A43U C60U, the yeast fitness was 0.586.

Regarding A21U C24A A37U G48C, the yeast fitness came out at 0.534.

In the case of A21U A37U A65C C66U, the yeast fitness was at most 0.5.

As to A21U C55U, the yeast fitness is 0.607.

Regarding A21U U26A A70C, the yeast fitness was at most 0.5.

On to A21U A45U G67C, for which the yeast fitness stood at 0.598.

Regarding A21G U28A C30U, the yeast fitness was at most 0.5.

For A21U A40G C49G, the yeast fitness is at most 0.5.

Take A21U U59G: the yeast fitness was 0.583.

For the variant A21U U59C, the yeast fitness amounted to 0.672.

As to A21U C24G U47A, the yeast fitness is at most 0.5.

A21G U28A: the yeast fitness turned out to be 0.81.

For A21G U28C, the yeast fitness is 0.991.

A21U C22U U32A G39A G51A A65U: the yeast fitness is at most 0.5.

As for A21U A40U A69C, the yeast fitness is 0.574.

For A21G U53G, the yeast fitness was 0.647.

Regarding A21G U54A C62U A65G G68A, the yeast fitness was at most 0.5.

With A21U C24U C27A U35C A37C A40U G67C, the yeast fitness is at most 0.5.

With A21U C30U G48A G67C A69U, the yeast fitness was at most 0.5.

As to A21U C34G G39A C55U, the yeast fitness was at most 0.5.

Regarding A21U A45C, the yeast fitness was found to be 0.913.

With A21G U26A A65C, the yeast fitness came out at 0.527.

For A21G U26G G51C, the yeast fitness was at most 0.5.

Take A21U U64G: the yeast fitness was 0.709.

Regarding C22A A37C G56C, the yeast fitness was at most 0.5.

Regarding C22A A45U, the yeast fitness worked out at 0.837.

For the variant A21U C22G C33U, the yeast fitness was 0.572.

With A21U C30A U35C A40G, the yeast fitness is at most 0.5.

With A21U U28G U59G, the yeast fitness was found to be 0.609.

Regarding A21U C31U, the yeast fitness was 0.717.

In the case of A21U C24A A43C G48A A69C, the yeast fitness is at most 0.5.

Regarding A21U C55G G68A A70C, the yeast fitness was at most 0.5.

In the case of A21U C24A, the yeast fitness came to 0.578.

As for A21U C24U, the yeast fitness came to 0.703.

With A21U C24G, the yeast fitness is at most 0.5.

As for A21U C24A A45U C62A A69C, the yeast fitness was at most 0.5.

As for A21U C29A A36G G58A C66U, the yeast fitness was at most 0.5.

For A21U C49G A69C, the yeast fitness is at most 0.5.

Consider A21U G41A U54C, for which the yeast fitness came to 0.723.

As to A21U C29U A69G, the yeast fitness is at most 0.5.

As to A21U A57U C61G, the yeast fitness is at most 0.5.

Take C22A A40G: the yeast fitness came out at 0.671.

Turning to A21U C31G C33G C60A, the yeast fitness stood at 0.543.

As for A21U A43C A45U C49G C61U, the yeast fitness was 0.56.

Take A21U G41A A42C U59C A69U: the yeast fitness was at most 0.5.

In the case of C22A A37C A65G C66U, the yeast fitness was at most 0.5.

On to A21U C27A G50C G52C G67C, for which the yeast fitness is at most 0.5.

For the variant A21U G48A A57U, the yeast fitness turned out to be 0.714.

Consider A21U C29G G58C, for which the yeast fitness came out at 0.502.

For A21U C29G G58A, the yeast fitness was at most 0.5.

In the case of A21U C55U C62G, the yeast fitness is at most 0.5.

As to A21U A36C G56C, the yeast fitness was at most 0.5.

A21U C27G C33U C34A C61U: the yeast fitness is at most 0.5.

A21U A45U G52A: the yeast fitness is at most 0.5.

With A21U A40C A57C A70U, the yeast fitness is at most 0.5.

As to A21U G25A C33U A57U U59C, the yeast fitness came to 0.562.

Take A21U G44A G56A: the yeast fitness was at most 0.5.

In the case of C22A A37C, the yeast fitness stood at 0.641.

Take C22A A37G: the yeast fitness is 0.823.

With A21U C22G C33U G68A, the yeast fitness was at most 0.5.

Turning to A21U C22U G48A A57U, the yeast fitness was at most 0.5.

Take A21U C22U C55U: the yeast fitness is at most 0.5.

As to A21U C46U C66A, the yeast fitness was at most 0.5.

Turning to A21G U53C A57C A69U, the yeast fitness is 0.597.

As for A21U G41C, the yeast fitness worked out at 0.715.

With A21U G41A, the yeast fitness is 0.727.

For the variant A21U C22U C49A G67A, the yeast fitness is at most 0.5.

Consider A21U C30U G39C A43G C46G U54A C62G, for which the yeast fitness was at most 0.5.

Turning to A21U C27A, the yeast fitness stood at 0.583.

Take C22A A43G G63U U64A: the yeast fitness was at most 0.5.

Consider A21U U26C, for which the yeast fitness worked out at 0.657.

On to A21U U28C C31U, for which the yeast fitness stood at 0.637.

For A21U C33U A57C, the yeast fitness was at most 0.5.

As to A21U A36U C49U G52C C62A G67A, the yeast fitness worked out at 0.616.

With A21U U32G G51C A70G, the yeast fitness was at most 0.5.

As for A21U A57U G68C, the yeast fitness is at most 0.5.

As for A21U C30U U32A, the yeast fitness is at most 0.5.

Take A21U U26A U54A A70U: the yeast fitness is at most 0.5.

With A21U C55U A65C, the yeast fitness was at most 0.5.

For the origin of these results see the RNAGym collection of RNA variant scans (doi:10.1126/science.aae0568).
